Laboratory results as given in ChEMBL document CHEMBL3352065, “Greensporones: resorcylic acid lactones from an aquatic Halenospora sp” (J Nat Prod, 2014).
Activity calls are given as the source filed them. The rule behind the calls is not given here.

How the values were obtained:
[1] = test system: MDA-MB-435; assay: Cytotoxicity against human MDA-MB-435 cells assessed as cell viability after 72 hrs; type: functional, cell-based; conditions: MDA-MB-435, 72 h
In short: (§1)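 ATCC lines grown in RPMI 1640 with 10% FBS, penicillin and streptomycin at 37 °C, 5% CO2. Log-phase cells were trypsinized, washed twice, seeded at 5000/well and incubated overnight. Compound was added from DMSO at 20, 4, 0.8, 0.16 and 0.032 μM (0.5% DMSO final) for 72 h at 37 °C. Viable cells were read by commercial absorbance assay. IC50 is growth inhibition to 50% of DMSO control.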

[2] = molecular target: TAK1/TAB1 (Homo sapiens) (UniProt Q15750+O43318); assay: Inhibition of Tak1-TAB1 (unknown origin) assessed as enzyme activity by Kinase-Glo Plus luminescence kinase assay; type: protein-complex assay
[3] = test system: HT-29; assay: Cytotoxicity against human HT-29 cells assessed as cell viability after 72 hrs; type: functional, cell-based; conditions: HT-29, 72 h; in short: as §1
[4] = test system: MDA-MB-435; assay: Cytotoxicity against human MDA-MB-435 cells assessed as cell viability at 1 nM after 72 hrs; type: functional; conditions: MDA-MB-435, 72 h, read-out: Activity
In short: (§2)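 Vinblastine was the positive control, at 10 nM in HT-29 and 1 nM in MDA-MB-435 cells. Cells were seeded at 5000/well, incubated overnight, then exposed for 72 h at 37 °C in 5% CO2. Viability was read by absorbance assay of viable cells and expressed as % viable cells.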

[5] = test system: HT-29; assay: Cytotoxicity against human HT-29 cells assessed as cell viability at 10 nM after 72 hrs; type: functional; conditions: HT-29, 72 h, read-out: Activity; in short: as §2

SMILES | IC50 [1] [µM] | inhibition [2] | IC50 [3] [µM] | viability at 0.001 µM [4] [%] | viability at 0.01 µM [5] [%]
COc1cc(O)cc2c1C(=O)O[C@@H](C)CCC(=O)CC/C=C/C(=O)C2 | 14.1 | inactive | > 20 | – | –
COc1cc(O)c(Cl)c2c1C(=O)O[C@@H](C)CC[C@@H](O)CCCCC(=O)C2 | – | inactive | – | – | –
COc1cc(O)cc2c1C(=O)O[C@@H](C)CCCCCCCC(=O)C2 | – | inactive | – | – | –
COc1cc(O)cc2c1C(=O)O[C@@H](C)CC[C@@H](O)CC/C=C/C(=O)C2 | 11.2 | inactive | 25.4 | – | –
C[C@H]1CCCCC/C=C/C(=O)Cc2cc(O)cc(O)c2C(=O)O1 | 14.5 | inactive | 13.8 | – | –
COc1cc(O)c(Cl)c2c1C(=O)O[C@@H](C)CCC(=O)CC/C=C/C(=O)C2 | 14.1 | inactive | > 20 | – | –
COc1cc(O)cc2c1C(=O)O[C@@H](C)CC[C@H]1CC[C@@H](CC(=O)C2)O1 | – | inactive | – | – | –
CC[C@]1(O)C[C@@H]2CN(CCc3c([nH]c4ccccc34)[C@@](C(=O)OC)(c3cc4c(cc3OC)N(C)[C@H]3[C@@](O)(C(=O)OC)[C@H](OC(C)=O)[C@]5(CC)C=CCN6CC[C@]43[C@@H]65)C2)C1 [VINBLASTINE] | – | – | – | 21 | 44
COc1cc(O)c(Cl)c2c1C(=O)O[C@@H](C)CCC(=O)CC/C=C\C(=O)C2 | – | inactive | – | – | –
COc1cc(O)c(Cl)c2c1C(=O)O[C@@H](C)CC[C@@H](O)CC/C=C\C(=O)C2 | – | inactive | – | – | –
COc1cc(O)c(Cl)c2c1C(=O)O[C@@H](C)CCC(=O)CCCCC(=O)C2 | – | inactive | – | – | –
COc1cc(O)cc2c1C(=O)O[C@@H](C)CC[C@H]1CC[C@H](CC(=O)C2)O1 | – | inactive | – | – | –
COc1cc(O)cc2c1C(=O)O[C@@H](C)CCCCC/C=C/C(=O)C2 | 2.9 | inactive | 7.5 | – | –
